Shown are actives, neighbours in structure and some others; about 4% of the full set was active somewhere.
bCat nuc transl = modulators of beta-catenin nuclear translocation, primary screen, imaging, HeLa cells, immunofluorescence, high-content. AID 1665, 2009. nuclear translocation activity, % at 5 µM. 190,000 tested, 0.3% active;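 active = nuclear translocation activity above 50% at 5 µM, with a well cell count of 50 or more; inconclusive = wells under 50 cells across six images, flagged as toxic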;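 also: per-cell ratio of nuclear to cytoplasmic median beta-catenin stain intensity; plate controls were DMSO negative control for no effect and GSK-3 inhibitor IX positive control for full effect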
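Test system: human HeLa cells, native beta-catenin. Compound dosing: 5 µM primary single dose, 0.1% DMSO, 0.02–20 µM confirmation series. Incubation: compound exposure 24 h at 37°C. Detection: beta-catenin immunostaining with DAPI counterstain, 20x imaging, 6 fields/well. Read-out basis: Nuclear/cytoplasmic beta-catenin signal ratio, % activation.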
WT yeast gro inh = growth inhibition of WT strain, primary screen, mitochondrial fusion inhibitor project, WT and mutant strains, chemical genetic | mitochondrial fusion phenotypic screen | inhibition, % at 10 µM | 190,000 tested, 2.1% active | AID 1362, 2008; in the data active = inhibition above about 58%; tested in S. cerevisiae
Cl transport mod = KCC2 cotransporter modulators, thallium flux, primary screen, cell-based, HEK293 KCC2, FluoZin-2 fluorescence, MLSMR | KCC2 cells, thallium flux FluoZin-2 fluorescence | B-score of Tl+ flux slope (higher = more flux/activation; lower = inhibition) at 10 µM | 190,000 tested, 2.2% active | AID 1456, 2008;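 active = thallium flux slope and its plate-corrected score both differing from the plate sample mean at a set confidence after two filtering rounds, in either direction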;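 also: slope of fluorescence scaled to starting intensity during 10 to 20 s after thallium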
Target sequence (Q9H2X9 whole entry, looked up): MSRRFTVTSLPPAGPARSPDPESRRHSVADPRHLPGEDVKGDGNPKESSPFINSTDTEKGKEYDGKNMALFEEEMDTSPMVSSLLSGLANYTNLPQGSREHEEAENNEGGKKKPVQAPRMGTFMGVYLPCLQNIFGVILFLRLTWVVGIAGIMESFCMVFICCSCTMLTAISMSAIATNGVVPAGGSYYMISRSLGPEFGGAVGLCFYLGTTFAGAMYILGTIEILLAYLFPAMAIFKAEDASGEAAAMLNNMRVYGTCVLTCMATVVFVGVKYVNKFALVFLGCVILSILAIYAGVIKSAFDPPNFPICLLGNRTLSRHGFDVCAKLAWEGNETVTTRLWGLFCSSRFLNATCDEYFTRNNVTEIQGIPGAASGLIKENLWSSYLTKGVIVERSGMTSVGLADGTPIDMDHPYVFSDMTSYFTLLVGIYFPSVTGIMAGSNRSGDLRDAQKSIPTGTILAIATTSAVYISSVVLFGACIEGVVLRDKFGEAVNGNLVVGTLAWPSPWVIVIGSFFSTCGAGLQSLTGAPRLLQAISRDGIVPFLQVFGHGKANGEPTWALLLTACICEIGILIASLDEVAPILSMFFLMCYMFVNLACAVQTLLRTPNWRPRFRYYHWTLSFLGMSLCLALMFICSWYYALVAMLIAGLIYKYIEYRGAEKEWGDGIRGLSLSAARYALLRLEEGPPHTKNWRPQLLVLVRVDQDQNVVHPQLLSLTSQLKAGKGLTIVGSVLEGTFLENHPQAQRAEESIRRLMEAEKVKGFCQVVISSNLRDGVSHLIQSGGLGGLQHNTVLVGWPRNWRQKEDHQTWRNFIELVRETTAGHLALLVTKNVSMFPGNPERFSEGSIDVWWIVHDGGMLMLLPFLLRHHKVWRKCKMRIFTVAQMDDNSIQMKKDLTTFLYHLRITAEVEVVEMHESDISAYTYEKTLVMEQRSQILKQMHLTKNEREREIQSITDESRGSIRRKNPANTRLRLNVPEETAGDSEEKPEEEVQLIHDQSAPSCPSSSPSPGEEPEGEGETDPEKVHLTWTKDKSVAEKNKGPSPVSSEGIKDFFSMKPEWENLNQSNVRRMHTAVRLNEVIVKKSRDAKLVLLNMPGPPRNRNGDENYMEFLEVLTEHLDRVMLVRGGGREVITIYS
MT stabilize HCS = microtubule stabilizers in HeLa cells, primary screen, imaging, high-content imaging. % tubulin-high responders, % at 10 µM. HeLa tubulin immunostaining HCS, 24 h; share of cells brighter than vehicle mean+2SD. 200,000 tested, 0.83% active. AID 2205, 2009;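 active = plate Z-score above 3 for both tubulin-high and condensed-nucleus cell shares, with cell loss under 80%, at 10 µM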;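 also: anti alpha tubulin signal scored within the nucleus-defined area of each cell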
Pf gametocyte = late stage P. falciparum gametocyte viability inhibitors, primary screen, ATP luminescence, HTS; AID 743093, 2013; P. falciparum stage V gametocytes, 24 h; 150,000 tested, 0.065% active; inhibition, % at 10.9 µM;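 active = inhibition above the mean plus 3 SD of compounds within the control limits, set per campaign, cut at about 38% in these data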;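 also: 0% = DMSO wells and 100% = medium only without gametocytes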
KCC2 sec1 = KCC2 modulators in sodium-free buffer, confirmation, cell-based, HEK293 KCC2, thallium flux, secondary assay; shares compounds with Cl transport mod; FluoZin2 fluorescence; stronger effect = higher value; normalised thallium flux (F/F0 slope) at 10 µM; 3,700 tested, 15% active; AID 1713, 2009;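 active = thallium flux slope above the same plate's solvent-only control mean plus 3 SD; inconclusive = the two replicate wells disagree; inactive = no significant difference from solvent-only control wells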
KCC2 bumet counter = thallium flux persisting under bumetanide in KCC2 cells, confirmation, counter-screen for KCC2 modulator project, cell-based, HEK293 KCC2, FluoZin2, secondary assay 3. normalized thallium flux at 10 µM. shares compounds with Cl transport mod. AID 1714, 2009. HEK293-KCC2 + bumetanide/ouabain; stronger effect = higher value. 3,700 tested, 49% active;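 active = thallium entry rate above the same plate's blocked-transporter control wells by more than 3 SD; inconclusive = the two repeat wells disagree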;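 also: raw slope of fluorescence over initial fluorescence between 10 and 20 s after thallium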
KCC2 secondary2 = KCC2 modulators without ouabain present, confirmation, cell-based, HEK293 KCC2, thallium flux, FluoZin2, secondary assay 2; shares compounds with Cl transport mod; thallium flux FluoZin2 fluorescence; actives lie on both sides; F/F0 rise rate, 10–20 s post-thallium; normalized thallium flux at 10 µM; 3,700 tested, 23% active; AID 1715, 2009;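 active = thallium flux slope more than 3 SD above or below the plate's solvent-only control mean, mostly below; inconclusive = the two repeat wells disagreed; inactive = no significant shift from solvent-only controls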;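 also: raw slope with 0.1% DMSO as baseline and bumetanide as block control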
HEK counter1 = thallium flux modulation in parental HEK cells, confirmation, counter-screen for KCC2 modulator project, cell-based, counterscreen 1 | shares compounds with Cl transport mod | HEK293 parental cells, thallium flux FluoZin2, ouabain; baseline-ratio fluorescence slope, 10–20 s after thallium | thallium flux rate (normalised fluorescence) at 10 µM | 3,700 tested, 46% active;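 active = thallium flux rate significantly above the same plate's solvent-only control wells, beyond their mean plus 3 SD; inconclusive = the two replicate wells gave conflicting results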
KCC2 ouabain = KCC2 inhibitors and activators, ouabain retest, confirmation, HEK-KCC2 cells; 3,700 tested, 48% active; AID 1717, 2009; raw Tl+ flux slope (below DMSO = inhibition, above = activation) at 10 µM; HEK293-KCC2, thallium flux FluoZin2 fluorescence; bidirectional: low = inhibitor, high = activator; shares compounds with Cl transport mod;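 active = thallium flux slope beyond 3 SD from same-plate DMSO control mean in most replicates, usually higher, sometimes lower; inconclusive = repeat tests gave conflicting results; inactive = no significant difference from controls in most replicates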;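 also: slope of initial-normalized fluorescence between seconds 10 and 20 after thallium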
HEK counter2 = native HEK Tl+ uptake effects, second counter-screen – HEK cells, counterscreen 2, counter-screen for KCC2 modulator project, confirmation | shares compounds with Cl transport mod | HEK293 parental, thallium flux FluoZin-2 fluorescence slope | thallium flux slope at 10 µM | 3,700 tested, 33% active;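 active = thallium flux slope above the same plate's solvent-control mean plus 3 SD in both duplicate wells; inconclusive = duplicate wells that disagreed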;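 also: run without ouabain in cells lacking the KCC2 cotransporter; slope of fluorescence scaled to its starting value between 10 and 20 s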
An asterisk follows results filed as active; ? = inconclusive; nt = no result given.

SMILES	bCat nuc transl	WT yeast gro inh	Cl transport mod	MT stabilize HCS	Pf gametocyte	others
Cc1nc2cc(C(=O)N3CCC4(CC3)OCCO4)ccc2n1-c1ccc(Br)cc1	1	-2	nt	4	-14
CCCCNC(=O)Nc1ccc(C(O)(C(=O)OCC)C(F)(F)F)cc1 (configuration not stated)	-2	-8	-4.7*	3	nt	KCC2 sec1=0.0078;KCC2 bumet counter=0.0069;KCC2 secondary2=0.032;HEK counter1=?;KCC2 ouabain=0.022;HEK counter2=0.0099
O=c1c2ccccc2[nH]c(=S)n1-c1ccc(Br)cc1	0	8	20*	3	11	KCC2 sec1=0.0064;KCC2 bumet counter=0.041*;KCC2 secondary2=0.042*;HEK counter1=0.028*;KCC2 ouabain=0.044*;HEK counter2=0.027*
CC(=NCc1ccc2c(c1)OCO2)c1c(O)n(-c2ccc(C)cc2)c(=O)[nH]c1=O	2	nt	1.2	nt	14
Clc1ccccc1CN1CCN(c2ccccc2Cl)CC1	nt	70*	-0.85	5	nt
CCNC(=S)NCCC1=c2ccccc2=N/C1=C\c1c(O)n(C)c(=O)n(C)c1=O	-4	nt	-0.45	nt	1
COc1ccc(C2=CC(c3ccc(OC)c(OC)c3)c3c(c4ccccc4oc3=O)O2)cc1OC (configuration not stated)	100*	nt	0.3	nt	nt
Cc1cccc(C)c1NC(=O)c1cccn(Cc2ccc3c(c2)OC(F)(F)O3)c1=O	-5	61*	nt	2	-15
CCOC(=O)CC1=C(C(=O)OCC)C2(C(=O)N1CC(=O)OC)C(C#N)=C(N)Oc1ccccc12 (configuration not stated)	nt	66*	nt	3	nt
CC1=CC(=C2C(=O)NC(=O)NC2=O)C=C(C(F)(F)F)N1Cc1ccccc1	2	4	1.1	32	22
COc1cc(-n2c(=S)[nH]c3ccccc3c2=O)c(Cl)cc1Cl	nt	-17	nt	14	-39
CC(C)CCCn1c(O)c(/C=C2/C=CC=N2)c(=O)[nH]c1=O	16	20	0.21	31*	-4
COc1ccc(-n2c(C)nc3cc(C(=O)N4CCC5(CC4)OCCO5)ccc32)cc1	0	9	-0.61	24*	0
COc1ccc(C2C(C#N)=C(N)Oc3c2c(=O)oc2ccccc32)cc1Cn1cc([N+](=O)[O-])cn1 (configuration not stated)	0	9	0.036	2	2
Cc1ccc(N=C(N(C)C)P(=O)(N(C)C)N(C)C)cc1	-1	7	0.07	2	-2
O=C(c1ccc2c(c1)ncn2-c1ccc(F)cc1F)N1CCC2(CC1)OCCO2	0	-2	0.43	21*	nt
CC(NC(=O)Cc1cccc2ccccc12)C(=O)N1CCC(=O)CC1 (configuration not stated)	0	13	0.91	1	6
CCN(CC)C(=O)c1ccc(NC(=O)Nc2ccccc2F)cc1	-1	79	0.96	5	42*
CCCCn1c(O)c(C=NCCCn2ccnc2)c(=O)[nH]c1=O	-6	3	1	3	nt
CCCCNC(=O)Nc1ccc(C(O)(C(=O)OC)C(F)(F)F)cc1 (configuration not stated)	0	1	nt	4	-15
O=c1c2cc(Br)ccc2[nH]c(=S)n1-c1ccccc1	-4	-6	20*	3	9	KCC2 sec1=0.008;KCC2 bumet counter=0.027*;KCC2 secondary2=0.042*;HEK counter1=0.022*;KCC2 ouabain=0.033*;HEK counter2=0.023*
Cn1c(O)c(/C=C/C=Nc2ccccc2)c(=O)n(C)c1=S	nt	-7	-2.3	10	-1
CC1=CC(=C2C(=O)NC(=S)NC2=O)C=C(C(F)(F)F)N1Cc1ccccc1	24	-11	0.86	15*	1
C=C1[C@H]2CC[C@H]3[C@]4(C)C[C@H](O[C@@H]5OC(CO)[C@@H](OSOOO)[C@H](OS(=O)(=O)O)[C@H]5OC(=O)CC(C)C)C[C@@H](C(=O)O)[C@H]4CC[C@]3(C2)[C@H]1O (some centres not stated)	nt	nt	nt	nt	-15
CC1=NN(c2ccccc2)C(=O)/C1=C/c1c(O)[nH]c(=S)[nH]c1=O	-2	76*	nt	5	nt
SMILES	bCat nuc transl	WT yeast gro inh	Cl transport mod	MT stabilize HCS	Pf gametocyte	others
CCOC(=O)CN1C(=O)C2(C(C#N)=C(N)Oc3ccccc32)C(C(=O)OC)=C1C (configuration not stated)	-4	26	-0.68	3	-19
CCCc1c(C)nc(SCC(=O)C(C)(C)C)nc1OC(=O)N(C)C	-3	nt	nt	nt	-2
CC1(c2ccccc2)NCCN2C(=O)CSC21 (configuration not stated)	-1	25	-2.3	1	nt	KCC2 sec1=0.0086;KCC2 bumet counter=0.0061;KCC2 secondary2=0.035;HEK counter1=0.0045;KCC2 ouabain=0.02;HEK counter2=0.011
CC1=CC(=C2C(=O)NC(=S)NC2=O)C=C(C(F)(F)F)N1CCc1ccccc1	3	-4	1.9	25*	nt
CC(C)Oc1cc(-n2c(=S)[nH]c3ccccc3c2=O)c(Cl)cc1Cl	nt	60*	nt	2	-6
CN(C)c1ccc(-[n+]2c(-c3ccccc3)cc(-c3ccccc3)cc2-c2ccccc2)cc1	4	77*	-0.86	3	-4
CN(C)C(=S)SSC(=S)N(C)C	-4	95	0.58	3	nt
CC(C)Oc1cccc(NC(=O)c2cccn(Cc3ccc4c(c3)OC(F)(F)O4)c2=O)c1	-1	15	-0.13	1	23

Assay outcomes from PubChem.
